High-throughput results from PubChem BioAssay.
The list is not random: actives were taken first. Their share in the collection is about 4.5%.
TAAR1 antag: antagonists of human TAAR1 | Q96RJ0 | 360,000 tested, 1.5% active | CHO RD-HGA16 TAAR1, Fluo-8 calcium fluorescence, antagonist | inhibition, % at 3 µM;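 active = inhibition above a per-plate cutoff, the mean inhibition of test compounds on that plate plus 3 SD, cut at about 49% in these data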
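Assay system: CHO-derived RD-HGA16 cells stably expressing human TAAR1 plus Gα16. Timing: 140 s kinetic read after compound, 140 s after agonist. Technique: kinetic Fluo-8 calcium fluorescence measurement. Measure: % inhibition of agonist calcium response.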
OX1R antag-1: human HCRTR1 antagonism; O43613; CHO/OX1R cells, Fluo-8 calcium fluorescence, orexin A; AID 434989; 330,000 tested, 0.43% active; inhibition, % at 5 µM;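 active = inhibition above its plate's threshold, mean inhibition of all tested compounds on the plate plus 3 SD, cut at about 37% in these data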
Target sequence (O43613 whole entry, looked up): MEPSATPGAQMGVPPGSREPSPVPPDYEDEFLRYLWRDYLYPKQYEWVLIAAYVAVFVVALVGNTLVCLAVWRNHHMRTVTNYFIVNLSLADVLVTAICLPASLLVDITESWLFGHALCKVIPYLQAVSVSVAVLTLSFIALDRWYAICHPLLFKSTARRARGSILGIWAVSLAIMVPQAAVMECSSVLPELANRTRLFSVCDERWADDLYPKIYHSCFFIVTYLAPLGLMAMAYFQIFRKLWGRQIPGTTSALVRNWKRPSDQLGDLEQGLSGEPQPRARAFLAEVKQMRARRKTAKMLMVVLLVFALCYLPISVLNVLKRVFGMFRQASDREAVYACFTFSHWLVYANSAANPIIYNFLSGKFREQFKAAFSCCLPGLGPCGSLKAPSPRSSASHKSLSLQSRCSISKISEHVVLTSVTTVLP
GPR7 antag: human neuropeptides B/W receptor 1 antagonism. GPR7-expressing cells, fluorescence antagonist assay. 290,000 tested, 1.1% active. P48145. inhibition, % at 4.4 µM. AID 1861; in the data active = inhibition above about 16%, passing the limit was not always enough;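 also: cells stimulated with the agonist NPW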
CHO parental Ca: counter-screen for OX1R antagonists: effect in parental CHO cells; parental CHO-K1, ATP-induced calcium, Fluo-8 fluorescence; inhibition, % at 5.6 µM; 330,000 tested, 0.63% active; AID 463079;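 active = inhibition above that plate's mean sample inhibition plus 3 SD, cut at about 26% in these data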
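Assay system – parental CHO cells · Reagent – ATP stimulus · Detection – intracellular calcium via Fluo-8 no-wash fluorescent dye · Evaluation – percent inhibition of ATP-evoked calcium rise, normalized to controls · Controls – ATP wells versus no-ATP DMSO wells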
OX1R antag-2: blocks the human orexin 1 receptor. O43613. OX1R-expressing cells, FRET antagonist read-out. inhibition, % at 6.6 µM. 330,000 tested, 1.8% active. AID 485270; in the data active = inhibition mostly above about 38%, no sharp cut-off; inactive = mostly below about 40%
TAAR1 ag: agonists of human TAAR1; CHO RD-HGA16 TAAR1, Fluo-8 calcium fluorescence; vehicle wells 0%, saturating PEA agonist 100%; AID 624467; activation, % at 3 µM; 360,000 tested, 0.99% active; Q96RJ0;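 active = activation above the mean activation of all test compounds in the run plus 3 SD, cut at about 38% in these data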
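Repeats: no replicates (n 1) | Material: CHO-derived RD-HGA16 cells with stable Gα16 and human TAAR1 | Technique: Kinetic Fluo-8 calcium fluorescence | Schedule: 17-24 h seeding, 75 min 37 °C dye, 30 min RT | Evaluation: % activation from peak over basal fluorescence ratio, DMSO-to-PEA scaled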
Numbers stand for hits; – = inactive; · = not tested or not shown.

SMILES	TAAR1 antag	OX1R antag-1	GPR7 antag	CHO parental Ca	OX1R antag-2	TAAR1 ag
Cc1nnc(SCC(=O)NC(C)(C)C)n1NCc1c(F)cccc1Cl	–	–	–	–	–	–
COc1cc(-c2cc(NC(C)=O)c3ncc(-c4ccc(C(C)=O)cc4)n3c2)cc(OC)c1OC	–	·	·	·	·	–
CCC(=O)NC(c1ccco1)c1cc(Cl)c2ccccc2c1O (centres undefined)	–	–	·	–	50	–
Cc1nc(SCC(=O)N(C)C2(C#N)CCCCC2)c2ccccc2n1	–	–	·	–	–	–
O=C(/C=C/c1ccc(OCCCF)cc1)Nc1ccnc(-c2ccncc2)n1	–	–	–	–	84.5	–
COCCCn1c(=N)c(C(=O)NCC2CCCO2)cc2c(=O)n3cccc(C)c3nc21 (centres undefined)	–	–	–	–	64.2	–
CC1(C(=O)Nc2ccc3c(c2)OCCO3)CCN1C(=O)c1ccco1 (centres undefined)	–	·	·	·	·	–
Cc1ccc(-n2c(-c3ccc(Br)cc3)n[nH]c2=S)c(C)c1	–	·	·	·	·	–
CCOC(=O)Cc1nnc(NC(=O)COc2ccc(C)cc2)s1	–	–	–	–	–	38
Cc1cc(N2CCN(C(=O)OC(C)(C)C)C[C@H]2C)ccc1N1CCS(=O)(=O)CC1	–	·	·	·	·	–
CN(C)S(=O)(=O)c1ccc(-c2csc(N/N=C/c3ccc(O)cc3)n2)cc1	76.9	–	–	–	–	–
CCN(CC)CCCNC(=O)c1cc2cc(Cl)ccc2nc1N	–	·	·	·	·	–
CCOc1ccccc1N1CCN(C(=O)c2cccc(-c3ccc(O)cc3)c2)CC1	51.3	–	–	–	–	–
O=C(Cn1cnc([N+](=O)[O-])n1)NCCO	–	–	–	–	–	–
CS(=O)(=O)c1ccc(NCCc2ccccn2)c([N+](=O)[O-])c1	–	–	–	–	52	–
CC1COC(=O)C(NNc2ccc(Cl)c(Cl)c2)=N1 (centres undefined)	–	–	19	–	–	–
OCC[C@@H]1C[C@H](O)[C@@H](O)[C@]2(OCCc3ccccc32)O1	–	–	–	–	–	–
CC(C)CCN1C(=O)CSCC1(C)C(=O)Nc1ccc2c(c1)OCCO2 (centres undefined)	–	·	·	·	·	–
O=C1NC(=S)S/C1=C\c1cc(Cl)ccc1Cl	–	·	·	·	·	–
CCC1(c2ccccc2)NC(=O)N(CC(=O)N(CC(=O)Nc2ccccc2C(F)(F)F)Cc2ccco2)C1=O (centres undefined)	–	–	·	–	–	44
Cc1nc(N2CCN(c3ccccc3)CC2)nc2c1C(=O)CCC2	57	–	–	–	–	–
Cc1ccc(C(=O)NCC(=O)N/N=C/c2sccc2C)cc1[N+](=O)[O-]	–	–	–	–	–	–
O=S(c1ccc2ccccc2c1)c1cnns1 (centres undefined)	–	–	–	–	–	55
CN1CCN(Cn2cc(/C=C/C(=O)c3ccccc3)c3ccccc32)CC1	·	–	–	–	40.3	·
N#Cc1ccc(-c2ccc(OCC(=O)Nc3cccnc3)cc2)cc1	59	·	–	·	·	–
SMILES	TAAR1 antag	OX1R antag-1	GPR7 antag	CHO parental Ca	OX1R antag-2	TAAR1 ag
CCCCn1c(SCC(=O)Nc2cc(NC(=O)c3ccco3)ccc2C)nc2ccccc2c1=O	–	–	–	–	41.1	–
COc1ccc(C(OCC(O)CNCCc2ccc(S(N)(=O)=O)cc2)c2ccc(OC)cc2)cc1 (centres undefined)	–	–	–	–	–	–
Cc1ccc(CCNC(=O)C2CCN(S(=O)(=O)c3ccc4c(c3)NC(=O)C(C)S4)CC2)cc1 (centres undefined)	60.9	–	–	–	–	–
CC(NCc1ccc(F)cc1)C(=O)NC1CCCCC1 (centres undefined)	–	–	–	–	–	–
CCCC#C/C(CCC)=C1\c2ccccc2C(=O)N1c1ccccc1	–	·	·	·	·	–
CN(C)c1ccc2c(c1)Sc1cc(N(C)C)ccc1N2C(=O)c1ccccc1	–	–	–	38.2	–	–
